Test results taken from ChEMBL document CHEMBL3286104, “Synthesis and structure-activity relationship studies in serotonin 5-HT4 receptor ligands based on a benzo[de][2,6]naphthridine scaffold” (Eur J Med Chem, 2014).

Key:
[1] = molecular target: 5-hydroxytryptamine receptor 4 (Cavia porcellus, UniProt O70528); experiment: Displacement of [3H]GR113808 from Dunkin-Hartley guinea pig brain striatum 5HT4R after 30 mins
Outline: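 Striatal crude membranes from decapitated guinea pigs, diluted in 50 mM Hepes pH 7.4, were incubated with [3H]17 (0.2 nM final) at 37 °C for 30 min. Separation by rapid filtration on PEI-treated GF/B filters, then scintillation counting. Nonspecific binding was defined with 30 µM 5-HT. Ki was derived as IC50/(1+L/Kd). Mean ± SEM of 3 independent determinations run in duplicate.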

[2] = molecular target: T1, 5-hydroxytryptamine receptor 4 (Homo sapiens, UniProt Q13639); experiment: Partial agonist activity at Rluc-tagged human 5HT4R expressed in human SH-SY5Y cells assessed as effect on serotonin-induced receptor/Gbeta1 coupling by BRET assay; type: cell-based
Outline: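 BRET on membranes (5 µg protein in PBS) from […] cells co-expressing Rluc-human 5-HT4R and RGFP-Gβ1, with ligand at 10 µM. The baseline recorded without ligand was subtracted, and the BRET ratio was expressed relative to that obtained with 10 µM serotonin. Means ± SEM of 3 determinations.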

[3] = molecular target: T1, 5-hydroxytryptamine receptor 4; experiment: Antagonist activity at Rluc-tagged human 5HT4R expressed in human SH-SY5Y cells assessed as inhibition of serotonin-induced receptor/Gbeta1 coupling by BRET assay; type: cell-based
Outline: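 Cell-free BRET on enriched membranes (5 µg protein in PBS) from […] neuroblastoma cells retrovirally co-expressing Rluc-tagged human 5-HT4R and RGFP-fused Gβ1. Coupling was induced with 100 nM serotonin and inhibited by ligand at 8 log-spaced concentrations. IC50 for 50% inhibition of coupling was computed from the concentration-inhibition curves.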

T1 sequence (Q13639 whole entry): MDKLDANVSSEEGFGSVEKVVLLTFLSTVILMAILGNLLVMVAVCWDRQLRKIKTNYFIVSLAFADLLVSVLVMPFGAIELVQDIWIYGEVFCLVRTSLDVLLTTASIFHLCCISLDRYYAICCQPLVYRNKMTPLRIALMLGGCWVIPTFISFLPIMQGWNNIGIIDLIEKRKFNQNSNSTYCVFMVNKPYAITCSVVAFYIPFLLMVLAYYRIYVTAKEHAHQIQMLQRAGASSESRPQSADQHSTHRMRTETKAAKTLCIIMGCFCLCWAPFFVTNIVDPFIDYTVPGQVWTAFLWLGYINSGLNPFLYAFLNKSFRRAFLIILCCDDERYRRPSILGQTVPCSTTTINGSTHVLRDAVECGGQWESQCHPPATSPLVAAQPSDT
Chain of 5-hydroxytryptamine receptor 4 (Cavia porcellus, UniProt O70528) (O70528 whole entry): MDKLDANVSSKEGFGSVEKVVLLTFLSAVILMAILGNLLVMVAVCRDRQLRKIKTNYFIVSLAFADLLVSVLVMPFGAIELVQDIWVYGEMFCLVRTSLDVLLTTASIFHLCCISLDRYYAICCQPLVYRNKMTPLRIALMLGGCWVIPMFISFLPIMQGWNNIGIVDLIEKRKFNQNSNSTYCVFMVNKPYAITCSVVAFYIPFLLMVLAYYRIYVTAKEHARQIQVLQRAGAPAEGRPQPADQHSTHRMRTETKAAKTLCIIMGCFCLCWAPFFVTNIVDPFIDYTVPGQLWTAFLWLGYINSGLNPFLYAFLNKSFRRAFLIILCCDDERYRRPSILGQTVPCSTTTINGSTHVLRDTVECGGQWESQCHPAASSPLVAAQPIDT

| Ki [1] | IC50 [2] | IC50 [3] | SMILES |
| --- | --- | --- | --- |
| 563 nM | 195 nM | – | O=C1c2cc(Cl)nc3cccc(c23)CN1CCCN1CCCCC1 |
| 44 nM | – | 110 nM | COc1cc2c3c(cccc3n1)C(=O)N(CCCN1CCCCC1)C2=O |
| 19 nM | 49 nM | – | COc1cc(N)c(Cl)cc1C(=O)OCCCN1CCCCC1 |
| > 1000 nM | – | – | COc1cc(C(=O)NCCCN2CCCCC2)c2ccccc2n1 |
| 105 nM | – | 453 nM | O=C1c2cccc3nc(Cl)cc(c23)C(=O)N1CCCN1CCCCC1 |
| 52 nM | – | 203 nM | COc1cc(C(=O)OCCCN2CCCCC2)c2ccccc2n1 |
| > 1000 nM | – | – | O=C1c2cccc3nc(N4CCCC4)cc(c23)C(=O)N1CCCN1CCCCC1 |
| 283 nM | – | 916 nM | COc1cc2c3c(cccc3n1)CN(CCCN1CCCCC1)C2=O |
| > 1000 nM | – | – | O=C1c2cc(N3CCCC3)nc3cccc(c23)CN1CCCN1CCCCC1 |
| 344 nM | – | – | O=C1c2cccc3nc(N4CCCCC4)cc(c23)C(=O)N1CCCN1CCCCC1 |
